From PubChem BioAssay
Activity calls are given as the source filed them.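 How the source made its calls, unless noted: active means fluorescence slope higher than the sample average by over 3 SD (cut at about -0.22 in these data, passing the limit was not always enough); inactive means the rest.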

Key:
[1] = inhibitors of TNFa-induced NFkB p65 translocation, primary screen, imaging, HUVEC, MLSMR starter and 10KST1 sets (AID 438;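 active means inhibition above 20% together with a positive visual image hit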;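 further: compound added about 3h40 before a 20 min TNFalpha stimulation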;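 on inhibition: signal is the nuclear over cytoplasmic p65 intensity ratio per well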); details: HUVEC TNFa-induced p65 nuclear translocation; cell count: measured here: nuclei count (cytotoxicity indicator), at 2.08 µM; inhibition: at 2 µM, stronger effect = higher value, 0% TNFa-plus-vehicle, 100% no-TNFa wells
[2] = reduction of polyQ htt aggregates in cells – imaging, exon1htt(103Q)mCFP cells, high-content imaging, primary screen (AID 483;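 active means visual image review flags a hit and inhibition of aggregation exceeds 20%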;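 further: compound exposure lasted 3 days before fixation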;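 on nuclei count: percent of the per-plate median nuclei count of sample wells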); details: exon1htt(103Q)mCFP cell line, aggregate imaging, at 2 µM; inhibition of aggregation: stronger effect = higher value; nuclei count: measured here: cell count, toxicity
[3] = endothelial E-selectin expression blockers – imaging, HUVEC, immunofluorescence, MLSMR starter and 10KST1 sets, primary screen (AID 487;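 active means visually confirmed hit in the image check and inhibition above 20%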;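 on inhibition: signal is fraction of cell area covered by stained E-selectin grains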;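 on nuclei count: 100% = median nuclei count of all wells on the same plate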); details: HUVEC TNFalpha-induced E-selectin immunofluorescence imaging, at 2 µM; inhibition: stronger effect = higher value; nuclei count: measured here: cell number, toxicity
[4] = target: Voltage-gated potassium channel subunit beta-2 (Rattus norvegicus) (UniProt P62483); assay: inhibitors of rat Kvbeta2 reductase activity – biochemical, NADPH fluorescence, primary screen (AID 622); details: recombinant KvBeta, 4-cyanobenzaldehyde reduction, at 10 µM, stronger effect = higher value;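 further: slope of raw intensity against log time taken from 70 to 1610 s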
[5] = target: Voltage-gated potassium channel subunit beta-2 (Rattus norvegicus) (UniProt P62483); assay: enhancers of rat Kvbeta2 NADPH turnover – biochemical, NADPH fluorescence, primary screen (AID 623;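 active means NADPH fluorescence slope more negative than the mean of all samples by about 3 SD, 99.7% confidence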;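 further: fluorescence intensity change per second fitted from 20 to 320 s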); details: Recombinant KvBeta, NADPH fluorescence decrease slope, 10 min; at 10 µM; stronger effect = lower value
[6] = target: Muscarinic acetylcholine receptor M4 (Homo sapiens) (UniProt P08173); assay: M4-linked GIRK flux change, two-sided – cell-based, HEK293 M4/GIRK, thallium flux, BTC-AM, M4 allosteric agonist project, primary screen (AID 625;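 active means fluorescence slope after compound addition differing from the mean of all tested samples at 99.7% confidence, mostly higher but some lower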;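 further: thallium influx through GIRK channels coupled to M4 in HEK293 cells with BTC-AM dye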); details: at 10 µM, actives lie on both sides
Procedure, shortened: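 Assay system: HEK293 cells with M4 receptor and GIRK channels / Controls: carbachol and DMSO controls / Schedule: 1 h dye loading, 2 min kinetic read / Technique: kinetic fluorescence with BTC-AM dye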

[7] = blockers of RIG-like receptor reporter activation – cell-based, Sendai virus stimulus, luciferase, 10K MLSCN set, TLR/RLR signaling modifier project, primary screen (AID 602276;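 active means inhibition at or above 50% at 10 µM; inactive means inhibition below 50%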;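 further: firefly luciferase from ISG56 promoter only with Renilla not read in this screen; 0% = Sendai virus plus DMSO and 100% = medium plus DMSO without virus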); details: HEK293 RL24 IRF3 luciferase reporter, at 10 µM, stronger effect = higher value
[8] = TLR3 IRF3 reporter activation blockers – cell-based, poly I:C stimulus, luciferase, 10K MLSCN set, primary screen (AID 602277;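 active means inhibition of the reporter signal at or above 50%; inactive means inhibition below 50%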); details: HEK293-TLR3 RL24 IRF3 luciferase reporter, at 10 µM, stronger effect = higher value

Sequence of Muscarinic acetylcholine receptor M4 (Homo sapiens) (P08173 whole entry, looked up): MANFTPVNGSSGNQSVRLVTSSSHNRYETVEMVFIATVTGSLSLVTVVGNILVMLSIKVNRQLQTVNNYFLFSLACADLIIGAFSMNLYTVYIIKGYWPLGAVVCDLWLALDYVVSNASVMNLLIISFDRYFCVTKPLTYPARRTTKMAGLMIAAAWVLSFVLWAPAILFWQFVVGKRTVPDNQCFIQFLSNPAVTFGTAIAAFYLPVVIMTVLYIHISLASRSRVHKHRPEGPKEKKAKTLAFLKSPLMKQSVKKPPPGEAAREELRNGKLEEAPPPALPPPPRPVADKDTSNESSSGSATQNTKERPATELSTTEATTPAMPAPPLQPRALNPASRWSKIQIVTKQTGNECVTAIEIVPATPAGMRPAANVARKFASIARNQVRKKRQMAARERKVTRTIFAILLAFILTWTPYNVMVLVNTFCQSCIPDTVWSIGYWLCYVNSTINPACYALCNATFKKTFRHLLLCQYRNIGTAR
Sequence of Voltage-gated potassium channel subunit beta-2 (Rattus norvegicus) (P62483 whole entry, looked up): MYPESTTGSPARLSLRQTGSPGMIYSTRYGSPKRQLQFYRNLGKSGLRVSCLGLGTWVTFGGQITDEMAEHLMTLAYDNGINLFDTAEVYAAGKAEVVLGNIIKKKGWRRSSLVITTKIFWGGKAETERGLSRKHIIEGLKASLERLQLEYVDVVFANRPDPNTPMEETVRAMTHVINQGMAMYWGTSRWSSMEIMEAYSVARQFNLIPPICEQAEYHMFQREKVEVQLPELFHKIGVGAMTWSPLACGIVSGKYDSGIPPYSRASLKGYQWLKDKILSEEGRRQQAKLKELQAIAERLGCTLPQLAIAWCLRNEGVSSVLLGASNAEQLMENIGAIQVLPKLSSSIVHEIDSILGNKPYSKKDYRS

| Compound | cell count [1] | inhibition [1] | inhibition of aggregation [2] | nuclei count [2] [%] | inhibition [3] | nuclei count [3] [%] | fluorescence slope [4] | NADPH fluorescence slope [5] | fluorescence slope [6] | inhibition [7] | inhibition [8] |
| --- | --- | --- | --- | --- | --- | --- | --- | --- | --- | --- | --- |
| CC(C)c1ccc(S(=O)(=O)N2CCN(C(=O)c3cccc(F)c3)CC2)cc1 | 363 | 4.2% (inactive) | 17% (inactive) | 100 | -70.8% (inactive) | 118 | -0.525 (inactive) | 0.000166 (inactive) | 0.00667 (inactive) | 14.9% (inactive) | 17% (inactive) |
| O=C(OCc1nnc(-c2ccccc2)o1)C1=COCCO1 | 462 | 0% (inactive) | 5.5% (inactive) | 71.7 | -58.4% (inactive) | 110 | -0.432 (inactive) | -1.1e-05 (inactive) | 0.00605 (inactive) | -2.24% (inactive) | -6.55% (inactive) |
| COc1ccc(CNC(=O)Cn2nc(C(F)(F)F)c3c2CCC3)cc1 | 620 | -13.3% (inactive) | -8% (inactive) | 103 | -56.6% (inactive) | 116 | -0.396 (inactive) | -9.3e-05 (inactive) | 0.00662 (inactive) | 6.68% (inactive) | 19.7% (inactive) |
| CCn1c(=N)n(CC(=O)C23CC4CC(CC(C4)C2)C3)c2ccccc21 | 721 | -26.7% (inactive) | -8.2% (inactive) | 93.6 | -45.9% (inactive) | 117 | -0.271 (inactive) | -1.5e-05 (inactive) | 0.00365 (inactive) | 1.98% (inactive) | 23.3% (inactive) |
| CCOC(=O)c1sc2nc3c(cc2c1N)COC(C)(C)C3 | 746 | -5.9% (inactive) | 0.2% (inactive) | 105 | 8.8% (inactive) | 105 | -0.432 (inactive) | -5.4e-06 (inactive) | 0.0043 (inactive) | -38.4% (inactive) | -104% (inactive) |
| CCN(CCNC(=O)C1CCN(S(=O)(=O)CC)CC1)c1ccccc1 | 446 | -14.7% (inactive) | 5.7% (inactive) | 86.2 | -93.7% (inactive) | 106 | -0.254 (inactive) | -2.8e-05 (inactive) | 0.00662 (inactive) | 15.8% (inactive) | 11.8% (inactive) |
| Cc1ccc(-n2nnnc2SCC(=O)N2CCc3ccccc3C2)cc1 | 526 | -10.2% (inactive) | -6.8% (inactive) | 104 | -28.6% (inactive) | 148 | -0.49 (inactive) | 8.4e-07 (inactive) | 0.00503 (inactive) | 8.66% (inactive) | 11% (inactive) |
| Cc1c(NC(=O)C2CCCNC2=O)c(=O)n(-c2ccccc2)n1C (configuration not stated) | 394 | -2.2% (inactive) | -1.6% (inactive) | 101 | -36.5% (inactive) | 106 | -0.495 (inactive) | 3.2e-05 (inactive) | 0.00472 (inactive) | 11.5% (inactive) | 6.36% (inactive) |
| COc1ccc2c(=O)c3c(=O)n(Cc4ccco4)c(C(C)C)nc3oc2c1 | 436 | -3.9% (inactive) | -10.1% (inactive) | 91.7 | -15.2% (inactive) | 107 | -0.564 (inactive) | -2.1e-05 (inactive) | 0.00474 (inactive) | 4.04% (inactive) | 9.95% (inactive) |
| N#CCCn1cnc2ccccc21 | 332 | 5.6% (inactive) | 22.8% (inactive) | 99.2 | 63.2% (active) | 132 | -0.564 (inactive) | -2.5e-05 (inactive) | 0.0098 (inactive) | -0.285% (inactive) | 3.23% (inactive) |
| CN1CCCc2cc(C#N)c(=O)[nH]c21 | 492 | -9.7% (inactive) | -0.4% (inactive) | 108 | 3.9% (inactive) | 85 | -0.117 (active) | 1e-05 (inactive) | 0.00776 (inactive) | 11.5% (inactive) | 14% (inactive) |
| Cc1noc(C)c1S(=O)(=O)NCCN1CCN(c2ccccc2)CC1 | 413 | -5.2% (inactive) | -8.9% (inactive) | 118 | -42.6% (inactive) | 141 | -0.546 (inactive) | 4.8e-05 (inactive) | 0.0066 (inactive) | 12.9% (inactive) | 20.2% (inactive) |
